Assay results published in ChEMBL document CHEMBL1140128 (J Med Chem, 2008).
Each block holds one compound with its values, some of them ahead of it. Active and inactive are the calls of the source. No cut-off for these calls is given here.

Assays:
[1] = target: Melanocortin receptor 5 (Mus musculus) (UniProt P41149); test: Agonist activity at mouse MC5R expressed in HEK293 cells by CRE/beta-galactosidase reporter gene assay relative to Ac-His-DPhe7-Arg-Trp-NH2 peptide; assay type: functional, cell-based
How it was run: (§1)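 HEK293 cells stably expressing the mouse receptor (G418 selection) were transfected with CRE/β-galactosidase reporter. After 48 h they were stimulated for 6 h with peptide (10^-4–10^-12 M) in DMEM with 0.1 mg/mL BSA and 0.1 mM IBMX. Lysates were read with ONPG substrate at OD405 and normalized to protein (OD595) and to a 10^-4 M forskolin control.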

Melanocortin receptor 4 [2] = target: T1, Melanocortin receptor 4 (Mus musculus, UniProt P56450); test: Agonist activity at mouse MC4R expressed in HEK293 cells by CRE/beta-galactosidase reporter gene assay; assay type: functional, cell-based; how it was run: as §1
[3] = target: Melanocyte-stimulating hormone receptor (Mus musculus) (UniProt Q01727); test: Agonist activity at mouse MC1R expressed in HEK293 cells by CRE/beta-galactosidase reporter gene assay relative to Ac-His-DPhe7-Arg-Trp-NH2 peptide; assay type: functional, cell-based; how it was run: as §1
Mus musculus [4] = species on record: Mus musculus; test: Selectivity for mouse MC4R over mouse MC3R by CRE/beta-galactosidase reporter gene assay
Mus musculus [5] = species on record: Mus musculus; test: Selectivity for mouse MC4R over mouse MC1R by CRE/beta-galactosidase reporter gene assay
Melanocortin receptor 3 [6] = target: T2, Melanocortin receptor 3 (Mus musculus, UniProt P33033); test: Antagonist activity at mouse MC3R expressed in HEK293 cells assessed as effect on MT2 peptide-induced response by CRE/beta-galactosidase reporter gene assay; assay type: functional, cell-based; details: for Kb: read-out: pA2 (converted)
How it was run: (§2)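 Mouse MC3R HEK293 stable line carrying transfected CRE/β-galactosidase reporter, 6 h stimulation in IBMX-containing medium. Peptides tested for dose-dependent competitive displacement of MTII agonist at up to 10 μM (footnote: up to 100 μM).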

[7] = target: Melanocortin receptor 3 (Mus musculus) (UniProt P33033); test: Agonist activity at mouse MC3R expressed in HEK293 cells by CRE/beta-galactosidase reporter gene assay relative to Ac-His-DPhe7-Arg-Trp-NH2 peptide; assay type: functional, cell-based; how it was run: as §1
[8] = target: Melanocortin receptor 4 (Mus musculus) (UniProt P56450); test: Agonist activity at mouse MC4R expressed in HEK293 cells by CRE/beta-galactosidase reporter gene assay relative to Ac-His-DPhe7-Arg-Trp-NH2 peptide; assay type: functional, cell-based; how it was run: as §1
Melanocortin receptor 5 = Melanocortin receptor 5 (Mus musculus, UniProt P41149); test: Agonist activity at mouse MC5R expressed in HEK293 cells by CRE/beta-galactosidase reporter gene assay; assay type: functional, cell-based; how it was run: as §1
[9] = target: Melanocyte-stimulating hormone receptor (Mus musculus, UniProt Q01727); test: Agonist activity at mouse MC1R expressed in HEK293 cells by CRE/beta-galactosidase reporter gene assay; assay type: functional, cell-based
How it was run: (§3)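 HEK293 cells stably expressing the mouse receptor (G418 selection) were transfected with CRE/β-galactosidase reporter. Lysates were read with ONPG substrate at OD405 and normalized to protein (OD595) and to a 10^-4 M forskolin control.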

[10] = target: Melanocortin receptor 3 (Mus musculus) (UniProt P33033); test: Antagonist activity at mouse MC3R expressed in HEK293 cells assessed as effect on MT2 peptide-induced response up to 100 uM by CRE/beta-galactosidase reporter gene assay; assay type: functional, cell-based; how it was run: as §2
[11] = target: Melanocortin receptor 3 (Mus musculus) (UniProt P33033); test: Agonist activity at mouse MC3R expressed in HEK293 cells up to 100 uM by CRE/beta-galactosidase reporter gene assay; assay type: functional, cell-based; how it was run: as §1
Melanocortin receptor 3 [12] = target: T2, Melanocortin receptor 3; test: Agonist activity at mouse MC3R expressed in HEK293 cells by CRE/beta-galactosidase reporter gene assay; assay type: functional, cell-based; how it was run: as §3
Melanocortin receptor 4 [13] = target: T1, Melanocortin receptor 4; test: Antagonist activity at mouse MC4R expressed in HEK293 cells assessed as effect on MT2 peptide-induced response by CRE/beta-galactosidase reporter gene assay; assay type: functional, cell-based; details: read-out: pA2 (converted)

T2 sequence (P33033 whole entry): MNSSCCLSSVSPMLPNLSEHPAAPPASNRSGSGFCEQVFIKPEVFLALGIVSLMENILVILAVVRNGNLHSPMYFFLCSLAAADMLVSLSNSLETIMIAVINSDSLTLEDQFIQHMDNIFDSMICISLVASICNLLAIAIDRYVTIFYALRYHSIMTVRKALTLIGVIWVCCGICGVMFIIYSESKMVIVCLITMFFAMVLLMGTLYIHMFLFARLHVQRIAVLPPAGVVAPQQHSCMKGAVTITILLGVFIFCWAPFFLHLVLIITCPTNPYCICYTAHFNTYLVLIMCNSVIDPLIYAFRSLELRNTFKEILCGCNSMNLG
Sequence of Melanocortin receptor 3 (Mus musculus) (P33033 whole entry): as above
Sequence of Melanocortin receptor 5 (Mus musculus) (P41149 whole entry): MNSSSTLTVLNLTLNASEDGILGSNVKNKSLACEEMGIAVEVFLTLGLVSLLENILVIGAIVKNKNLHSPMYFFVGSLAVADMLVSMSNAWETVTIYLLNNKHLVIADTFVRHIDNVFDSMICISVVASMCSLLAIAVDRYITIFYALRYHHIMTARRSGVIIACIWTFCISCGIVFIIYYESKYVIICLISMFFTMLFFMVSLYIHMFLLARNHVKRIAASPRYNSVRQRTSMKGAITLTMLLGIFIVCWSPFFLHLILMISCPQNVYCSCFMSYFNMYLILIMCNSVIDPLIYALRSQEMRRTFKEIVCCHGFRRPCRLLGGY
Sequence of Melanocortin receptor 5 (P41149 whole entry): as above
T1 sequence (P56450 whole entry): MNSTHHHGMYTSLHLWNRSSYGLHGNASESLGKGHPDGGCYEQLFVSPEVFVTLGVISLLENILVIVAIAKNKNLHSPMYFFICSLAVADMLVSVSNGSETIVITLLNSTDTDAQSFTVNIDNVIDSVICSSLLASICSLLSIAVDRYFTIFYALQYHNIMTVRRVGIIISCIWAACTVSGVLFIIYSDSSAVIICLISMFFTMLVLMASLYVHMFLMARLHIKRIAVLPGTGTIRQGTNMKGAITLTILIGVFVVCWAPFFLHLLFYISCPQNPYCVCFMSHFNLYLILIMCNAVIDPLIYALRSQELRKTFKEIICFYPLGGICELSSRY
Sequence of Melanocortin receptor 4 (Mus musculus) (P56450 whole entry): as above
Sequence of Melanocyte-stimulating hormone receptor (Mus musculus) (Q01727 whole entry, looked up): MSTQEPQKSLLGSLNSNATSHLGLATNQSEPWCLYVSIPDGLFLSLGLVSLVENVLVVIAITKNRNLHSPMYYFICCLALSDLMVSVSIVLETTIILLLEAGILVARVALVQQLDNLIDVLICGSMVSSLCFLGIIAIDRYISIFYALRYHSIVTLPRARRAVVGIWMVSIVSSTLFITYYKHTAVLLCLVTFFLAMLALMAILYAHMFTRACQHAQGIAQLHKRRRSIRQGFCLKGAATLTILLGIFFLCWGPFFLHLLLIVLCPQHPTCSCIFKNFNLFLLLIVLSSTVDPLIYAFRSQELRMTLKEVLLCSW
Sequence of Melanocyte-stimulating hormone receptor (Q01727 whole entry): as the sequence (Q01727 whole entry, looked up) above

- fold change (FC) [1]: 1
- EC50 (Melanocortin receptor 4 [2]): 2.84 nM
Compound: CC(=O)N[C@@H](Cc1cnc[nH]1)C(=O)N[C@H](Cc1ccc(C#N)cc1)C(=O)N[C@@H](CCCNC(=N)N)C(=O)N[C@@H](Cc1c[nH]c2ccccc12)C(N)=O

- Ratio EC50 (Mus musculus [4]): 200
- fold change (FC) [1]: -2
- Ratio EC50 (Mus musculus [5]): 200
Compound: CC(=O)N[C@@H](Cc1cnc[nH]1)C(=O)N[C@H](Cc1ccc(Cl)cc1)C(=O)N[C@@H](CCCNC(=N)N)C(=O)N[C@@H](Cc1c[nH]c2ccccc12)C(N)=O

- fold change (FC) [7]: 5
Compound: CC(=O)N[C@@H](Cc1cnc[nH]1)C(=O)N[C@H](Cc1ccc([N+](=O)[O-])cc1)C(=O)N[C@@H](CCCNC(=N)N)C(=O)N[C@@H](Cc1c[nH]c2ccccc12)C(N)=O

- Ratio EC50 (Mus musculus [4]): 140
Compound: CC(=O)N[C@@H](Cc1cnc[nH]1)C(=O)N[C@H](Cc1cccc(Cl)c1)C(=O)N[C@@H](CCCNC(=N)N)C(=O)N[C@@H](Cc1c[nH]c2ccccc12)C(N)=O

- fold change (FC) [1]: 2
- fold change (FC) [8]: 2
Compound: CC(=O)N[C@@H](Cc1cnc[nH]1)C(=O)N[C@H](Cc1ccc(C)cc1)C(=O)N[C@@H](CCCNC(=N)N)C(=O)N[C@@H](Cc1c[nH]c2ccccc12)C(N)=O

- fold change (FC) [3]: 21
- fold change (FC) [1]: 69
- fold change (FC) [8]: 96
- fold change (FC) [7]: 130
Compound: CC(=O)N[C@@H](Cc1cnc[nH]1)C(=O)N[C@H](Cc1ccc(N)cc1)C(=O)N[C@@H](CCCNC(=N)N)C(=O)N[C@@H](Cc1c[nH]c2ccccc12)C(N)=O

- Activity [10]: inactive
- Activity [11]: inactive
Compound: CC(=O)N[C@@H](Cc1cnc[nH]1)C(=O)N[C@H](Cc1ccc(C(C)(C)C)cc1)C(=O)N[C@@H](CCCNC(=N)N)C(=O)N[C@@H](Cc1c[nH]c2ccccc12)C(N)=O

- fold change (FC) [3]: 23
- fold change (FC) [1]: 223
- EC50 (Melanocortin receptor 4 [2]): 390 nM
- fold change (FC) [8]: 171
- EC50 (Melanocortin receptor 5): 730 nM
- EC50 [9]: 2600 nM
- fold change (FC) [7]: 99
- EC50 (Melanocortin receptor 3 [12]): 12500 nM
Compound: CC(=O)N[C@@H](Cc1cnc[nH]1)C(=O)N[C@H](Cc1ccc(O)cc1)C(=O)N[C@@H](CCCNC(=N)N)C(=O)N[C@@H](Cc1c[nH]c2ccccc12)C(N)=O

- fold change (FC) [3]: -2
- Ratio EC50 (Mus musculus [4]): 200
- fold change (FC) [7]: -2
- Ratio EC50 (Mus musculus [5]): 200
Compound: CC(=O)N[C@@H](Cc1cnc[nH]1)C(=O)N[C@H](Cc1ccc(F)cc1)C(=O)N[C@@H](CCCNC(=N)N)C(=O)N[C@@H](Cc1c[nH]c2ccccc12)C(N)=O

- Ki (Melanocortin receptor 3 [6]): 350 nM
- Kb (Melanocortin receptor 3 [6]): 28.8 nM
Compound: CC(=O)N[C@@H](Cc1cnc[nH]1)C(=O)N[C@H](Cc1ccc(Br)cc1)C(=O)N[C@@H](CCCNC(=N)N)C(=O)N[C@@H](Cc1c[nH]c2ccccc12)C(N)=O

The next lines start with the compound.

Compound: CC(=O)N[C@@H](Cc1cnc[nH]1)C(=O)N[C@H](Cc1ccc(Cl)c(Cl)c1)C(=O)N[C@@H](CCCNC(=N)N)C(=O)N[C@@H](Cc1c[nH]c2ccccc12)C(N)=O
- fold change (FC) [3]: 1

Compound: CC(=O)N[C@@H](Cc1cnc[nH]1)C(=O)N[C@H](Cc1ccc(Cl)c(Cl)c1)C(=O)N[C@@H](CCCN=C(N)N)C(=O)N[C@@H](Cc1c[nH]c2ccccc12)C(N)=O
- Ki (Melanocortin receptor 3 [6]): 260 nM
- Kb (Melanocortin receptor 3 [6]): 38 nM

Compound: CC(=O)N[C@@H](Cc1cnc[nH]1)C(=O)N[C@H](Cc1ccccc1)C(=O)N[C@@H](CCCNC(=N)N)C(=O)N[C@@H](Cc1c[nH]c2ccccc12)C(N)=O
- fold change (FC) [3]: 1
- fold change (FC) [1]: 1
- fold change (FC) [8]: 1
- fold change (FC) [7]: 1

Compound: CC(=O)N[C@@H](Cc1cnc[nH]1)C(=O)N[C@H](Cc1ccc(N)cc1)C(=O)N[C@@H](CCCN=C(N)N)C(=O)N[C@@H](Cc1c[nH]c2ccccc12)C(N)=O
- EC50 (Melanocortin receptor 5): 226 nM

Compound: CC(=O)N[C@@H](Cc1cnc[nH]1)C(=O)N[C@H](Cc1ccc(C(F)(F)F)cc1)C(=O)N[C@@H](CCCNC(=N)N)C(=O)N[C@@H](Cc1c[nH]c2ccccc12)C(N)=O
- Ki (Melanocortin receptor 3 [6]): 6170 nM
- Kb (Melanocortin receptor 3 [6]): 162 nM

Compound: CC(=O)N[C@@H](Cc1cnc[nH]1)C(=O)N[C@H](Cc1ccc(F)cc1)C(=O)N[C@@H](CCCN=C(N)N)C(=O)N[C@@H](Cc1c[nH]c2ccccc12)C(N)=O
- EC50 [9]: 53.7 nM

Compound: CC(=O)N[C@@H](Cc1cnc[nH]1)C(=O)N[C@H](Cc1ccccc1)C(=O)N[C@@H](CCCN=C(N)N)C(=O)N[C@@H](Cc1c[nH]c2ccccc12)C(N)=O
- EC50 (Melanocortin receptor 4 [2]): 2.28 nM
- Kb (Melanocortin receptor 4 [13]): 5.01 nM
- EC50 (Melanocortin receptor 5): 3.26 nM

Compound: CC(=O)N[C@H](Cc1cnc[nH]1)C(=O)NC(Cc1ccc2ccccc2c1)C(=O)N[C@@H](CCCNC(=N)N)C(=O)N[C@@H](Cc1c[nH]c2ccccc12)C(N)=O (stereo in doubt)
- Ki (Melanocortin receptor 3 [6]): 5010 nM

Compound: CC(=O)N[C@@H](Cc1cnc[nH]1)C(=O)N[C@H](Cc1ccc(C(=O)c2ccccc2)cc1)C(=O)N[C@@H](CCCNC(=N)N)C(=O)N[C@@H](Cc1c[nH]c2ccccc12)C(N)=O
- EC50 (Melanocortin receptor 4 [2]): 63.8 nM
- EC50 (Melanocortin receptor 5): 51.1 nM
- EC50 [9]: 180 nM
